The results in this text go back to ChEMBL document CHEMBL2163208, “Diphenylpyridylethanamine (DPPE) derivatives as cholesteryl ester transfer protein (CETP) inhibitors” (J Med Chem, 2012).

Series [1] is described as follows: Metabolic stability in mouse liver microsomes assessed as compound remaining at 3 uM after 10 mins. Type of series: ADME, Microsome. Particulars: read-out: Stability. The procedure, abridged:
(§1)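 Mouse liver microsomes (1 mg/mL protein) incubated with compound at 3 μM for 10 min; remaining compound quantified by UV absorbance, expressed as % remaining or rate per mg protein.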

Series [2] can be described thus: Drug metabolism in mouse liver microsomes assessed as per mg of protein at 3 uM after 10 mins. Type of series: ADME, Microsome. The procedure, abridged:
as §1

The nature of series [3]: AUC (0 to 8 hrs) in transgenic mouse expressing human CETP and apoB-100 at 30 mg/kg, po. Format: ADME, organism-based. More on the design: time < 8 hr, dose 30 mg/kg, route oral. Particulars: plasma.
The species named for series [4] is Mus musculus. Description: Inhibition of [3H]cholesteryl ester transfer from HDL to LDL in human CETP expressed transgenic mouse plasma coexpressing apoB-100.
Series [5] deals with Mus musculus. Description: [3H]cholesteryl ester transfer activity from HDL to LDL in human CETP expressed transgenic mouse plasma coexpressing apoB-100 at 30 mg/kg, po measured at 2 hrs relative to predose condition.
For series [6], the system named is Mus musculus. Description: Residual CETP-mediated [3H]cholesteryl ester transfer from HDL to LDL in human CETP expressed transgenic mouse coexpressing apoB-100 at 30 mg/kg, po measured at 8 hrs relative to predose condition.
Series [7] concerns Mus musculus. Description: Residual CETP-mediated [3H]cholesteryl ester transfer from HDL to LDL in human CETP expressed transgenic mouse coexpressing apoB-100 at 30 mg/kg, po measured at 4 hrs relative to predose condition.
The target of series [8] is T1, Cholesteryl ester transfer protein (Homo sapiens, UniProt P11597).
T1 sequence (P11597 whole entry): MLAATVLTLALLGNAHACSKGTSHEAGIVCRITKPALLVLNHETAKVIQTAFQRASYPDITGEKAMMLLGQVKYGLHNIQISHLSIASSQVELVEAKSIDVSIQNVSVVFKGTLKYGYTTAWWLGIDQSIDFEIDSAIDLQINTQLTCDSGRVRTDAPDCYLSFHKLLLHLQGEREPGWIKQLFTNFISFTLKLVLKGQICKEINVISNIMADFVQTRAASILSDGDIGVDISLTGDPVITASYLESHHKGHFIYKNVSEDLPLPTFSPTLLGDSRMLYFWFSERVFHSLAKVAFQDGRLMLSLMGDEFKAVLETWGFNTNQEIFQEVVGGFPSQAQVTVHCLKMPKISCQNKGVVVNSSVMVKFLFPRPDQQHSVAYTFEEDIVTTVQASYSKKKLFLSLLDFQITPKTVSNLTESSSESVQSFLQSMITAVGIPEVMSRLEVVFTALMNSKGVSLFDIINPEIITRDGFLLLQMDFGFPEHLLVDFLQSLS
In words: Inhibition of human recombinant CETP-mediated [3H]cholesteryl ester transfer from HDL to biotinylated LDL by scintillation proximity assay.

For series [9], the target named is T1, Cholesteryl ester transfer protein. Description: Inhibition of CETP-mediated [3H]cholesteryl ester transfer activity in human plasma after 2.5 hrs by scintillation counter.
Series [10] is described as follows: Half life in telemeterized rat up to 60 mg/kg, po. Format: ADME, organism-based. More on the design: dose 60 mg/kg, route oral. The settings on record: in vivo.
Series [11] concerns Rattus norvegicus. In words: Toxicity in telemeterized rat assessed as change in heart rate up to 60 mg/kg, po. Also on record: dose 60 mg/kg, route oral. The settings on record: in vivo. Type of series: organism-based.
A short description of series [12]: Cmax in telemeterized rat up to 60 mg/kg, po. Particulars: in vivo. Format: ADME, organism-based. More on the design: dose 60 mg/kg, route oral.
Series [13] has as its system Rattus norvegicus. In words: Toxicity in telemeterized rat assessed as change in mean arterial blood pressure up to 60 mg/kg, po. Type of series: organism-based. Also on record: dose 60 mg/kg, route oral. The settings on record: in vivo.
Series [14] concerns Syrian golden hamster. In words: Inhibition of CETP in moderately fat-fed golden Syrian hamster assessed as increase in HDL-cholesterol level at 30 mg/kg, po qd administered for 3 days measured at 2 hrs post last dose relative to predose condition. Type of series: functional, Mesocricetus auratus. Also on record: scale not given: the % may be the effect or the level left. The procedure, abridged:
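Male Golden Syrian hamsters, 12 weeks old, fed moderate-fat diet (2.5% coconut oil, 0.25% cholesterol) for 2 weeks. Predose retro-orbital bleed; 30 mg/kg po q.d. for 3 days in ethanol/Cremophor/water 1:1:8. Blood 2 h postdose on day 3; HDL-C measured by automated lipid analyzer versus predose; percent increase as mean ± SEM, N = 6.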

Series [15] in a line: Plasma concentration in moderately fat-fed golden Syrian hamster at 30 mg/kg, po qd administered for 3 days measured at 2 hrs post last dose. Type of series: ADME, organism-based, Mesocricetus auratus. Also on record: dose 30 mg/kg, route oral. The method in brief:
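Moderately fat-fed male Golden Syrian hamsters dosed 30 mg/kg po once daily; plasma exposure sampled 2 h after dosing on day 3.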

On to `O=C(NC1CCCC1)N[C@@](Cc1ccccc1)(c1cc(F)cc(OC(F)(F)C(F)F)c1)c1ccc(Cl)cn1`, for which, in [1], the remaining at 10 min, 3 µM worked out at 10%. The Drug metabolism in [2] stood at 0.27 nmol/min/mg. The compound further had an AUC(0-t) at 8 h in [3] of 9.7 µM·h. In series [4], this compound came in with an IC50 of 0.94 µM. Besides, the activity in vivo at 30 mg/kg in series [5] was 48%. Moreover, the values for the CETP activity in vivo at 30 mg/kg in series [6] and in series [7] were 65% and 58%, respectively.

On to `O=C(NC1CCCC1)N[C@@](Cc1ncn[nH]1)(c1cc(F)cc(C(F)(F)F)c1)c1ccc(Cl)cn1`, for which, in series [8], the IC50 was over 96 µM.

Consider `O=C(NC1CCCC1)N[C@@](Cc1ccccn1)(c1cc(F)cc(C(F)(F)F)c1)c1ccc(Cl)cn1`, for which, in series [8], the IC50 is 27 µM.

`COC(=O)C[C@](NC(=O)NC1CCCC1)(c1cc(F)cc(C(F)(F)F)c1)c1ccc(Cl)cn1`: in series [8], the IC50 is 2.4 µM.

For `Cc1csc(C[C@](NC(=O)NC2CCCC2)(c2cc(F)cc(C(F)(F)F)c2)c2ccc(Cl)cn2)n1`, the values for the IC50 in series [8] and in series [9] were 1.1 µM and 24 µM, respectively.

For the compound `Cc1nc(C[C@](NC(=O)NC2CCCC2)(c2cc(F)cc(C(F)(F)F)c2)c2ccc(Cl)cn2)no1`, the IC50 was 1.07 µM in series [8] and 34 µM in series [9].

Turning to `O=C(NC1CCCC1)N[C@@](Cc1ccc(F)cc1)(c1cc(F)cc(C(F)(F)F)c1)c1ccc(Cl)cn1`, the IC50 in series [8] stood at 0.087 µM; in [9], 10 µM.

In the case of `C=CC[C@](NC(=O)NC1CCCC1)(c1cc(F)cc(C(F)(F)F)c1)c1ccc(Cl)cn1`, the results for the IC50 in series [8] and in series [9] were 0.085 µM and 7.1 µM, respectively.

In the case of `Cc1ccc(C[C@](NC(=O)NC2CCCC2)(c2cc(F)cc(C(F)(F)F)c2)c2ccc(Cl)cn2)cc1`, the results for the IC50 in series [8] and in series [9] were 0.023 µM and 3.4 µM, respectively.

Take `O=C(NC1CCCC1)N[C@@](Cc1ccccc1F)(c1cc(F)cc(C(F)(F)F)c1)c1ccc(Cl)cn1`: the IC50 in series [8] worked out at 0.016 µM; in series [9] it was 6.4 µM.

In the case of `CC(C)(C)CC(=O)O[C@@](Cc1ccccc1)(c1cccc(C(F)(F)F)c1)c1ccccn1`, the IC50 in series [8] stood at 6.7 µM; in series [9], 26 µM.

As to `CC(C)(C)CC(=O)O[C@](Cc1ccccc1)(c1cccc(C(F)(F)F)c1)c1ccccn1`, the values for the IC50 in series [8] and in [9] were 44 µM and over 97 µM, respectively.

Take `O=C(NC(Cc1ccccc1)(c1cccc(C(F)(F)F)c1)c1ccccn1)c1ccccc1` (stereo not given): the IC50 in series [8] is over 96 µM.

As for `CC(C)(C)CC(=O)NC(Cc1ccccc1)(c1cccc(C(F)(F)F)c1)c1ccccn1` (stereo not given), in series [8], the IC50 turned out to be 27 µM.

With `O=C(NC(Cc1ccccc1)(c1cccc(C(F)(F)F)c1)c1ccccn1)c1cccc(C(F)(F)F)c1` (stereo not given), in series [8], the IC50 came to 12 µM.

`O=C(NC(Cc1ccccc1)(c1cccc(C(F)(F)F)c1)c1ccccn1)c1ccc(F)cc1` (stereo not given): in [8], the IC50 amounted to 8.9 µM.

On to `CC(C)(C)NC(=O)NC(Cc1ccccc1)(c1cccc(C(F)(F)F)c1)c1ccccn1` (stereo not given), for which the IC50 was determined as 3.8 µM in series [8] and 83 µM in series [9].

In the case of `O=C(NC(Cc1ccccc1)(c1cccc(C(F)(F)F)c1)c1ccccn1)c1ccc(F)c(C(F)(F)F)c1` (stereo not given), the values for the IC50 in [8] and in [9] were 2.9 µM and 15 µM, respectively. Further, the remaining at 10 min, 3 µM in series [1] worked out at 68%.

`O=C(NC1CCCC1)NC(Cc1ccccc1)(c1cccc(C(F)(F)F)c1)c1ccccn1` (stereo not given): the figures for the IC50 in series [8] and in series [9] were 0.7 µM and 25 µM, respectively. In series [1], the remaining at 10 min, 3 µM is 2%.

Consider `N#Cc1ccc([C@@](Cc2ccccc2)(NC(=O)NC2CCCC2)c2cc(F)cc(C(F)(F)F)c2)nc1`, for which the IC50 in series [8] was 0.036 µM; in series [9], 12 µM.

For `O=C(NC1CCCC1)N[C@@](Cc1ccccc1)(c1cc(F)cc(C(F)(F)F)c1)c1ccc(F)cn1`, the IC50 in series [8] was 0.026 µM; in series [9], 7.6 µM.

`COc1ccc([C@@](Cc2ccccc2)(NC(=O)NC2CCCC2)c2cc(F)cc(C(F)(F)F)c2)cn1`: the results for the half-inhibitory concentration (IC50) in series [8] and in [9] were 0.015 µM and 3.4 µM, respectively.

For `O=C(N[C@@](Cc1ccccc1)(c1cc(F)cc(OC(F)(F)C(F)F)c1)c1ccc(Cl)cn1)c1ccc(F)c(C(F)(F)F)c1`, the IC50 in series [8] was 0.036 µM; in series [9], 3.6 µM; in series [4], 9 µM. This compound showed a half-life in series [10] of 14 h. In addition, the Activity entry in [11] is recorded as “Non-toxic”; in series [13] it was “Non-toxic”; in series [14], 40%. Moreover, the Cmax in series [12] is 25 µM. Besides, the concentration at 2 h in series [15] came out at 21 µM. The remaining at 10 min, 3 µM in series [1] was 100%. Besides, in [2], the Drug metabolism stood at 0.0025 nmol/min/mg. In addition, the AUC(0-t) at 8 h in series [3] was determined as 93 µM·h. In [5], this compound had an activity in vivo at 30 mg/kg of 55%. Further, the CETP activity in vivo at 30 mg/kg is 40% in [6] and 48% in series [7].

`O=C(NC1CCCC1)NC(Cc1ccccc1)(c1cccc(OC(F)(F)F)c1)c1ccc(Cl)cn1` (racemic): the results for the IC50 in series [8] and in [9] were 0.031 µM and 2.7 µM, respectively.

Consider `O=C(NC1CCCC1)NC(Cc1ccccc1)(c1cccc(OC(F)(F)C(F)F)c1)c1ccc(Cl)cn1` (racemic), for which the IC50 was 0.025 µM in series [8] and 0.84 µM in series [9].

With `CC(C)(C)CC(=O)OC(Cc1ccccc1)(c1cccc(C(F)(F)F)c1)c1ccccn1` (racemic), the IC50 turned out to be 6.9 µM in series [8] and 56 µM in [9].

Consider `CC(C)(C)CC(=O)OC(Cc1ccccc1)(c1cccc(C(F)(F)F)c1)c1ccc(Cl)cn1` (racemic), for which the IC50 worked out at 1.3 µM in [8] and 9.4 µM in series [9].

For the compound `CC(C)(C)CC(=O)OC(Cc1ccccc1)(c1cccc(OC(F)(F)C(F)F)c1)c1ccccn1` (racemic), the IC50 in [8] is 1.1 µM; in series [9], 28 µM.

For the compound `O=C(NC1CCCC1)NC(Cc1ccccc1)(c1cccc(C(F)(F)F)c1)c1ccc(F)cn1` (racemic), the IC50 stood at 0.24 µM in [8] and 6.9 µM in [9].

With `O=C(NC1CCCC1)NC(Cc1ccccc1)(c1cccc(C(F)(F)F)c1)c1ccc(Cl)cn1` (racemic), the IC50 in [8] was 0.31 µM; in series [9], 16 µM.

`O=C(NC1CCCC1)NC(Cc1ccccc1)(c1ccc(Cl)nc1)c1cc(F)cc(C(F)(F)F)c1` (racemic): the IC50 in [8] is 0.031 µM; in [9] it was 12 µM.

Take `CCOC(=O)N1c2ccc(C(F)(F)F)cc2[C@@H](N(Cc2cc(C(F)(F)F)cc(C(F)(F)F)c2)C(=O)OC)C[C@H]1CC` [TORCETRAPIB]: the AUC(0-t) at 8 h in [3] came to 65 µM·h. This compound also gave an IC50 in series [4] of 0.16 µM. The compound also showed an activity in vivo at 30 mg/kg in [5] of 31%. Further, the CETP activity in vivo at 30 mg/kg in series [6] is 25%; in [7], 31%.

A word on the AUC(0-t): it is exposure summed from dosing to a finite time, without extrapolation to infinity. In general, IC50 refers to the midpoint of a concentration-inhibition curve. A word on the half-life: it is the time in which the quantity being followed falls by half. Usually Cmax stands for the highest concentration seen after dosing.
